Assay results reported in ChEMBL document CHEMBL1154352, “Toll-like receptor 7 selective synthetic oligoribonucleotide agonists: synthesis and structure-activity relationship studies” (J Med Chem, 2009).
The source made the active and inactive calls. The calls are words filed in the database; no cut-off is given here.

Tests used:
[1] = target: T1, Toll-like receptor 7 (Homo sapiens) (UniProt Q9NYK1); assay: Activation of human TLR7 expressed in HEK293XL assessed as fold induction of NF-kappaB activity at 50 ug/ml after 18 hrs by reporter gene assay relative to control
T1 sequence (whole entry): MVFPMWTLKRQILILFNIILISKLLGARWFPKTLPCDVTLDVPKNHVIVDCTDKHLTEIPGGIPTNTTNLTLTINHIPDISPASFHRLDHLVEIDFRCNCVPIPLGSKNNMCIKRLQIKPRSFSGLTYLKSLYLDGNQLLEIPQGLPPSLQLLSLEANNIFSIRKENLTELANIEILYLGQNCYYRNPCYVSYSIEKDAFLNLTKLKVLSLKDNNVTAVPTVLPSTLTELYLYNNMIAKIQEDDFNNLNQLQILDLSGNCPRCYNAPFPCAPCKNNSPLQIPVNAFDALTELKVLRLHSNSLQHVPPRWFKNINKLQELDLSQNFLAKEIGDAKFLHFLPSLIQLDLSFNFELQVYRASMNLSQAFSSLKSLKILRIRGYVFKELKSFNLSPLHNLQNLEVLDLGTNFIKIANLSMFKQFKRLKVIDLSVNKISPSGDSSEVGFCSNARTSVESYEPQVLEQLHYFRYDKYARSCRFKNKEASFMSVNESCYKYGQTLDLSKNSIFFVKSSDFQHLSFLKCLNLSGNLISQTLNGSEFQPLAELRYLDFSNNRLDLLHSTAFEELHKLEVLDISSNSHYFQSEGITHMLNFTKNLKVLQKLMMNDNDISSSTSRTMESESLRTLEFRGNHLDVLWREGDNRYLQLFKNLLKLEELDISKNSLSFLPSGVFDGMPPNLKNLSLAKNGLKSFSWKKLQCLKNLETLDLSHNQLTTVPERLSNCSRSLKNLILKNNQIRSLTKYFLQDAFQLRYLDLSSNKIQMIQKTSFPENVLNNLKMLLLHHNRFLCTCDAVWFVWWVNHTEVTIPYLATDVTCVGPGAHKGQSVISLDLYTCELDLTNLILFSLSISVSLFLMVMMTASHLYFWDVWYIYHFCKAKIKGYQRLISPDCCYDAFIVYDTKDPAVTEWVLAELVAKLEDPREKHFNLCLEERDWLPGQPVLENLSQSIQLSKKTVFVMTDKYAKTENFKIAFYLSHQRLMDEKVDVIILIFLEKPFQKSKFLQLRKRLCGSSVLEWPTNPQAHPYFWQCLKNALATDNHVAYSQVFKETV
Outline: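 HEK293 cells stably expressing human TLR7 or TLR8, transiently transfected with SEAP reporter plasmid; medium replaced, SIMRA compounds added, 18 h incubation. Supernatant SEAP measured by QuantiBlue; expressed as fold increase in NF-κB activity over PBS control. Tabulated data at 50 μg/mL, representative of three independent experiments.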

Homo sapiens = species on record: Homo sapiens; assay: Ratio of human TLR7 activity to human TLR8 activity
Outline: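 TLR7/TLR8 ratio computed from fold NF-κB (SEAP reporter) activation in HEK293 cells stably expressing human TLR7 versus TLR8, compounds at 50 μg/mL, 18 h exposure; representative of three independent experiments.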

[2] = target: T2, Toll-like receptor 9 (Mus musculus) (UniProt Q9EQU3); assay: Activation of mouse TLR9 expressed in HEK293 assessed as induction of NF-kappaB activity reporter gene assay; assay type: cell-based
T2 sequence (whole entry): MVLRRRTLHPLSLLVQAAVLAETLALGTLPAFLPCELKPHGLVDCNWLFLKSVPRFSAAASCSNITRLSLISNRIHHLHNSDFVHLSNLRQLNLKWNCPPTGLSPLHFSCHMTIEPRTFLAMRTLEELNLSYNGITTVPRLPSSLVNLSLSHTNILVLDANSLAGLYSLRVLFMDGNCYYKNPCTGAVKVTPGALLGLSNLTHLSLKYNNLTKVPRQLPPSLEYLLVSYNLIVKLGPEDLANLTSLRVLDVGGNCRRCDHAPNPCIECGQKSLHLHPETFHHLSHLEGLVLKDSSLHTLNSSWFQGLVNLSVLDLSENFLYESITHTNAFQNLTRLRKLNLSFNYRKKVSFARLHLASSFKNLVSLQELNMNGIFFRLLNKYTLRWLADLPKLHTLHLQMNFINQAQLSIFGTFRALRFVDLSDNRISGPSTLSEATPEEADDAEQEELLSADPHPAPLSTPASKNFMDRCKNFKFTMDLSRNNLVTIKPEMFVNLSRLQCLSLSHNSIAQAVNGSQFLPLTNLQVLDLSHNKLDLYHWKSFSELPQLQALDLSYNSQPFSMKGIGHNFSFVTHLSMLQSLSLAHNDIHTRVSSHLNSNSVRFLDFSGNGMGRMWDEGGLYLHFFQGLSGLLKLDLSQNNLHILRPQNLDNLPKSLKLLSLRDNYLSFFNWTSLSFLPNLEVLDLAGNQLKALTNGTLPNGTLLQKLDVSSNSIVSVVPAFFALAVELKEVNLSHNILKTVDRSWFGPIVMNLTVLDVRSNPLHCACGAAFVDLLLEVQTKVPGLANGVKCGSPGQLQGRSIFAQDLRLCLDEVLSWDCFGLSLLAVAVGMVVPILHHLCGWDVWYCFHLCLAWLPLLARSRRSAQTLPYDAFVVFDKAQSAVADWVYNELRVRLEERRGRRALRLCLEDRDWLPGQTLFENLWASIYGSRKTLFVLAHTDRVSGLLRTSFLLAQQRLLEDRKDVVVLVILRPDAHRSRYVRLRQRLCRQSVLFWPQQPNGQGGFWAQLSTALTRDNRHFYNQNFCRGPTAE

[3] = target: Toll-like receptor 3 (Homo sapiens) (UniProt O15455); assay: Activation of human TLR3 expressed in HEK293 assessed as induction of NF-kappaB activity reporter gene assay; assay type: cell-based
Chain of Toll-like receptor 3 (Homo sapiens) (O15455 whole entry): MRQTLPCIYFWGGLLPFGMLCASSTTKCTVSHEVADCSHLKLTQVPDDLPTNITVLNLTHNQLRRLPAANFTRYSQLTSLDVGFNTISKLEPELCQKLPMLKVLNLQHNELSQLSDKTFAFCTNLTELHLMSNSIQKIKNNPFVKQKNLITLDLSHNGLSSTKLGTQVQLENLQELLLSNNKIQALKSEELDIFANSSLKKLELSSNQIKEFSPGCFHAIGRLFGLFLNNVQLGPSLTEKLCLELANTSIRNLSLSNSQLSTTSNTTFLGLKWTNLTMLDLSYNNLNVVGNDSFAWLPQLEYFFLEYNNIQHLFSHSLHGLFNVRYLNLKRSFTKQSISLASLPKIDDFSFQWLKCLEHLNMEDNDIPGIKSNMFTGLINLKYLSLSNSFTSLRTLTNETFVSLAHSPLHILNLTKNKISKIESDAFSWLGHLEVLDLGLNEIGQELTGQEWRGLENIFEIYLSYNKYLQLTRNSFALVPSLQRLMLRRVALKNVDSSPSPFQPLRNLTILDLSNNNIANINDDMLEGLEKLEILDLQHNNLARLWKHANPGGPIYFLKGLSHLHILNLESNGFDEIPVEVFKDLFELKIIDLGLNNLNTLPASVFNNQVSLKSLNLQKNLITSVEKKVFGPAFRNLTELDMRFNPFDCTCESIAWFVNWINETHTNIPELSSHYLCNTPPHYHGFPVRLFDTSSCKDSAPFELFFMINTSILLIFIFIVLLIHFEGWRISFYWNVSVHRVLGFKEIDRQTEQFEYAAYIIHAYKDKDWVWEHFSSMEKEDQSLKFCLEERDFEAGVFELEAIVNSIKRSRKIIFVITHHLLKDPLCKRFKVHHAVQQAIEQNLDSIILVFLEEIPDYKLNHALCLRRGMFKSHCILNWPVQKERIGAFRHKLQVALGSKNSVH

Splenocyte [4] = assay: Immunomodulatory activity in C57BL/6 mouse splenocytes bearing TLR7 receptor assessed as IL6 release at 100 ug/ml after 24 hrs by ELISA; assay type: functional, cell-based
Outline: (§1)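 C57BL/6 splenocytes in RPMI 1640 with 10% FBS, penicillin/streptomycin, 2 mM L-glutamine, plated at 5 × 10^6 cells/mL; compounds in PBS added, 37 °C for 24 h. Supernatant IL-12 and IL-6 by ELISA; representative of three independent experiments.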

Splenocyte [5] = assay: Immunomodulatory activity in C57BL/6 mouse splenocytes bearing TLR7 receptor assessed as IL12 release at 100 ug/ml after 24 hrs by ELISA; assay type: functional, cell-based; outline: as §1

fold change (FC) [1]	Ratio (Homo sapiens)	Activity [2]	Activity [3]	Activity (Splenocyte [4])	Activity (Splenocyte [5])	Structure (SMILES)
23.3	12.9	inactive	inactive	Active	Active	Nc1ccn([C@@H]2O[C@H](COP(=O)(S)O[C@H]3[C@@H](O)[C@H](n4ccc(N)nc4=O)O[C@@H]3COP(=O)(S)O[C@H]3[C@@H](O)[C@H](n4cnc5c(N)ncnc54)O[C@@H]3COP(=O)(S)O[C@H]3[C@@H](O)[C@H](n4ccc5c(=O)[nH]c(N)nc54)O[C@@H]3COP(=O)(S)O[C@H]3[C@@H](O)[C@H](n4ccc(=O)[nH]c4=O)O[C@@H]3COP(=O)(S)O[C@H]3[C@@H](O)[C@H](n4ccc(=O)[nH]c4=O)O[C@@H]3COP(=O)(S)O[C@H]3[C@@H](O)[C@H](n4ccc(N)nc4=O)O[C@@H]3COP(=O)(S)O[C@H]3[C@@H](O)[C@H](n4cnc5c(N)ncnc54)O[C@@H]3CO)[C@@H](OP(=O)(S)OC[C@H]3O[C@@H](n4ccc(=O)[nH]c4=O)[C@H](O)[C@@H]3OP(=O)(S)OC[C@H]3O[C@@H](n4ccc(=O)[nH]c4=O)[C@H](O)[C@@H]3OP(=O)(S)OC[C@H]3O[C@@H](n4ccc(=O)[nH]c4=O)[C@H](O)[C@@H]3OP(=O)(S)OCC(O)COP(=O)(S)O[C@H]3[C@@H](O)[C@H](n4ccc(=O)[nH]c4=O)O[C@@H]3COP(=O)(S)O[C@H]3[C@@H](O)[C@H](n4ccc(=O)[nH]c4=O)O[C@@H]3COP(=O)(S)O[C@H]3[C@@H](O)[C@H](n4ccc(=O)[nH]c4=O)O[C@@H]3COP(=O)(S)O[C@H]3[C@@H](O)[C@H](n4ccc(N)nc4=O)O[C@@H]3COP(=O)(S)O[C@H]3[C@@H](O)[C@H](n4ccc(N)nc4=O)O[C@@H]3COP(=O)(S)O[C@H]3[C@@H](O)[C@H](n4cnc5c(N)ncnc54)O[C@@H]3COP(=O)(S)O[C@H]3[C@@H](O)[C@H](n4ccc5c(=O)[nH]c(N)nc54)O[C@@H]3COP(=O)(S)O[C@H]3[C@@H](O)[C@H](n4ccc(=O)[nH]c4=O)O[C@@H]3COP(=O)(S)O[C@H]3[C@@H](O)[C@H](n4ccc(=O)[nH]c4=O)O[C@@H]3COP(=O)(S)O[C@H]3[C@@H](O)[C@H](n4ccc(N)nc4=O)O[C@@H]3COP(=O)(S)O[C@H]3[C@@H](O)[C@H](n4cnc5c(N)ncnc54)O[C@@H]3CO)[C@H]2O)c(=O)n1 (some centres not stated)
6.5	21.7	inactive	inactive	Active	Active	Nc1ccn([C@@H]2O[C@H](COP(=O)(S)O[C@H]3[C@@H](O)[C@H](n4cnc5c(N)ncnc54)O[C@@H]3COP(=O)(S)O[C@H]3[C@@H](O)[C@H](n4cnc5c(N)ncnc54)O[C@@H]3CO)[C@@H](OP(=O)(S)OC[C@H]3O[C@@H](n4ccc(=O)[nH]c4=O)[C@H](O)[C@@H]3OP(=O)(S)OC[C@H]3O[C@@H](n4ccc5c(=O)[nH]c(N)nc54)[C@H](O)[C@@H]3OP(=O)(S)OC[C@H]3O[C@@H](n4ccc(N)nc4=O)[C@H](O)[C@@H]3OP(=O)(S)OC[C@H]3O[C@@H](n4ccc5c(=O)[nH]c(N)nc54)[C@H](O)[C@@H]3OP(=O)(S)OC[C@H]3O[C@@H](n4cnc5c(N)ncnc54)[C@H](O)[C@@H]3OP(=O)(S)OC[C@H]3O[C@@H](n4ccc(N)nc4=O)[C@H](O)[C@@H]3OP(=O)(S)OC[C@H]3O[C@@H](n4ccc(=O)[nH]c4=O)[C@H](O)[C@@H]3OP(=O)(S)OC[C@H]3O[C@@H](n4ccc(=O)[nH]c4=O)[C@H](O)[C@@H]3OP(=O)(S)OCC(O)COP(=O)(S)O[C@H]3[C@@H](O)[C@H](n4ccc(=O)[nH]c4=O)O[C@@H]3COP(=O)(S)O[C@H]3[C@@H](O)[C@H](n4ccc(=O)[nH]c4=O)O[C@@H]3COP(=O)(S)O[C@H]3[C@@H](O)[C@H](n4ccc(N)nc4=O)O[C@@H]3COP(=O)(S)O[C@H]3[C@@H](O)[C@H](n4cnc5c(N)ncnc54)O[C@@H]3COP(=O)(S)O[C@H]3[C@@H](O)[C@H](n4ccc5c(=O)[nH]c(N)nc54)O[C@@H]3COP(=O)(S)O[C@H]3[C@@H](O)[C@H](n4ccc(N)nc4=O)O[C@@H]3COP(=O)(S)O[C@H]3[C@@H](O)[C@H](n4ccc5c(=O)[nH]c(N)nc54)O[C@@H]3COP(=O)(S)O[C@H]3[C@@H](O)[C@H](n4ccc(=O)[nH]c4=O)O[C@@H]3COP(=O)(S)O[C@H]3[C@@H](O)[C@H](n4ccc(N)nc4=O)O[C@@H]3COP(=O)(S)O[C@H]3[C@@H](O)[C@H](n4cnc5c(N)ncnc54)O[C@@H]3COP(=O)(S)O[C@H]3[C@@H](O)[C@H](n4cnc5c(N)ncnc54)O[C@@H]3CO)[C@H]2O)c(=O)n1 (some centres not stated)
